Active and inactive are the calls of the source. The calls are words filed in the database; no cut-off is given here.
How the values were obtained:
Neutrophil elastase = biological target: T1, Neutrophil elastase (Homo sapiens, UniProt P08246); assay: Inhibition of human neutrophil elastase using N-methylsuccinyl-Ala-Ala-Pro-Val-7-amino-4-methylcoumarin as substrate measured every 30 seconds for 10 mins by fluorescence microplate reader analysis
T1 sequence (P08246 whole entry): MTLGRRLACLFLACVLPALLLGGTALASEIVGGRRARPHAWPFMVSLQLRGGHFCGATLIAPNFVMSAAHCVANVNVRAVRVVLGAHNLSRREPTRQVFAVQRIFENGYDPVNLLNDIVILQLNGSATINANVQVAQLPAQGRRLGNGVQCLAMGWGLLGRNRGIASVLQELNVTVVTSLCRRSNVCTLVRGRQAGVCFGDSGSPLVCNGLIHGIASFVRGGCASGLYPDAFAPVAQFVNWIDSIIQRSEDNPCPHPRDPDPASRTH

Plasma kallikrein [1] = biological target: T2, Plasma kallikrein (Homo sapiens, UniProt P03952); assay: Inhibition of human plasma kallikrein using benzyloxycarbonyl-Phe-Arg-7-amino-4-methylcoumarin as substrate at 50 uM by fluorescence microplate reader analysis
[2] = biological target: T3, Urokinase-type plasminogen activator (Homo sapiens, UniProt P00749); assay: Inhibition of human urokinase using benzyloxycarbonyl-Gly-Gly-Arg-7-amino-4-methylcoumarin as substrate by fluorescence microplate reader analysis
Chymotrypsinogen B = Chymotrypsinogen B (Homo sapiens, UniProt P17538); assay: Inhibition of human pancreatic chymotrypsin using Suc-Ala-Ala-Pro-7-amino-4-methylcoumarin as substrate by fluorescence microplate reader analysis
Prothrombin = Prothrombin (Homo sapiens, UniProt P00734); assay: Inhibition of human plasma thrombin using benzonyl-Phe-Val-Arg-7-amino-4-methylcoumarin as substrate by fluorescence microplate reader analysis
[3] = biological target: T4, Neutrophil elastase (Homo sapiens) (UniProt P08246); assay: Inhibition of human neutrophil elastase using N-methylsuccinyl-Ala-Ala-Pro-Val-7-amino-4-methylcoumarin as substrate at 50 uM measured every 30 seconds for 10 mins by fluorescence microplate reader analysis
T4 sequence (whole entry): T1 sequence (P08246 whole entry)

[4] = biological target: T4, Neutrophil elastase (Homo sapiens); assay: Reversible inhibition of human neutrophil elastase using N-methylsuccinyl-Ala-Ala-Pro-Val-7-amino-4-methylcoumarin as substrate at 5 uM after 1 to 2 hrs by fluorescence microplate reader analysis
[5] = Half life in phosphate buffer at pH 7.3; type: physicochemical
[6] = biological target: Cathepsin D (Homo sapiens) (UniProt P07339); assay: Inhibition of human spleen cathepsin D using MOCAc-Gly-Lys-Pro-Ile-Leu-Phe-Phe-Arg-Leu-Lys (Dnp)-D-Arg-NH2 as substrate at 50 uM by fluorescence microplate reader analysis
Method in brief: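 Cathepsin D from human spleen, 0.1 U/mL, in 0.1 M sodium acetate pH 5.0 with 5 μM MOCAc peptide substrate, 25 °C. Highest compound concentration tested 50 μM.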

Plasma kallikrein [7] = biological target: T2, Plasma kallikrein; assay: Inhibition of human plasma kallikrein using benzyloxycarbonyl-Phe-Arg-7-amino-4-methylcoumarin as substrate by fluorescence microplate reader analysis
[8] = biological target: T4, Neutrophil elastase (Homo sapiens); assay: Inhibition of human neutrophil elastase using N-methylsuccinyl-Ala-Ala-Pro-Val-7-amino-4-methylcoumarin as substrate at 5 uM after 4 hrs by fluorescence microplate reader analysis
[9] = biological target: T3, Urokinase-type plasminogen activator; assay: Inhibition of human urokinase using benzyloxycarbonyl-Gly-Gly-Arg-7-amino-4-methylcoumarin as substrate at 50 uM by fluorescence microplate reader analysis
[10] = biological target: T4, Neutrophil elastase (Homo sapiens); assay: Competitive inhibition of human neutrophil elastase using N-methylsuccinyl-Ala-Ala-Pro-Val-7-amino-4-methylcoumarin as substrate by Lineweaver-Burk plot analysis
[11] = biological target: T4, Neutrophil elastase (Homo sapiens); assay: Inhibition of human neutrophil elastase using N-methylsuccinyl-Ala-Ala-Pro-Val-7-amino-4-methylcoumarin as substrate at 5 uM after 5 hrs by fluorescence microplate reader analysis

Chymotrypsinogen B, sequence (P17538 34-164 limits assumed, other chains not shown): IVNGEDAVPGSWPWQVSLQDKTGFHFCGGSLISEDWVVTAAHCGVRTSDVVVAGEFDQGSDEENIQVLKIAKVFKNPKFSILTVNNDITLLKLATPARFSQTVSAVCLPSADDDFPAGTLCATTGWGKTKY
Chymotrypsinogen B, sequence (P17538 167-263 limits assumed, other chains not shown): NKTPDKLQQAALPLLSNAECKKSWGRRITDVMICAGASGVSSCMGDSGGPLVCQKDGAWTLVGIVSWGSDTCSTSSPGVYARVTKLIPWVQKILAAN
Cathepsin D (Homo sapiens), sequence (P07339 65-162 limits assumed): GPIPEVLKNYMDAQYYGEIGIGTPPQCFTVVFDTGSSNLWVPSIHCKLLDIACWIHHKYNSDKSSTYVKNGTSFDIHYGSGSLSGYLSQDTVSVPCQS
Cathepsin D (Homo sapiens), sequence (P07339 169-412 limits assumed): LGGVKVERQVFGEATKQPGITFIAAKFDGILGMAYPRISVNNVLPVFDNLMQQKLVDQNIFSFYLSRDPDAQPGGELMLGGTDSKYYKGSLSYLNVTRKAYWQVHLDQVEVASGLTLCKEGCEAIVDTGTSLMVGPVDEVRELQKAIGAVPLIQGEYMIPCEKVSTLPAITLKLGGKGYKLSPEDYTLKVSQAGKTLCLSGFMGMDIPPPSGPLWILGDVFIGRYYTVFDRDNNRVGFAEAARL
T2 sequence (P03952 20-390 limits assumed): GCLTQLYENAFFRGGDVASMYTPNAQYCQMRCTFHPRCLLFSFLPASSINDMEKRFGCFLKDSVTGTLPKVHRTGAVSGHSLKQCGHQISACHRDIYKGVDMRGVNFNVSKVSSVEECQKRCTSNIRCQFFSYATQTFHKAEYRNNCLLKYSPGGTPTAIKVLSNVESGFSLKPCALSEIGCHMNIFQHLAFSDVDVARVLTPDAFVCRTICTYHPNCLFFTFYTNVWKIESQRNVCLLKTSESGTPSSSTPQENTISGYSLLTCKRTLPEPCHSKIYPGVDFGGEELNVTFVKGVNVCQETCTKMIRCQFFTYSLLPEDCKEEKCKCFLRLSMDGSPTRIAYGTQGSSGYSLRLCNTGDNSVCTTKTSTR
T2 sequence (P03952 391-638 limits assumed): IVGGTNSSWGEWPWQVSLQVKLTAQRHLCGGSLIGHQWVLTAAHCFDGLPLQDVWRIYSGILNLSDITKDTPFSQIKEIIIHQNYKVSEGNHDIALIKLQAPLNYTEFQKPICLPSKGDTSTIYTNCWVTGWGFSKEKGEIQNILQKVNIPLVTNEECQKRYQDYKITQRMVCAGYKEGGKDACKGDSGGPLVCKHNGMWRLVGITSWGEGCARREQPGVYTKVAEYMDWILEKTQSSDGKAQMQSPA

Structure (SMILES) | IC50 (Neutrophil elastase) [nM] | inhibition (Plasma kallikrein [1]) | IC50 [2] [nM] | IC50 (Chymotrypsinogen B) [nM] | IC50 (Prothrombin) [nM] | also measured
Cc1cccc(C(=O)n2nc(C#N)c3ccccc32)c1 |  | inactive | 6600 | 66 | 1900 | 
COC(=O)c1nn(C(=O)c2ccsc2)c2ccc([N+](=O)[O-])cc12 | 50 |  |  |  |  | 
COC(=O)c1nn(C(=O)c2ccsc2)c2ccc(Br)cc12 | 160 |  |  |  |  | 
COC(=O)c1nn(C(=O)c2cccc(C)c2)c2c([N+](=O)[O-])cccc12 |  |  |  |  |  | inhibition [3]: inactive
CCOC(=O)c1nn(C(=O)c2ccccc2)c2ccc(OC)cc12 | 80 |  |  |  |  | 
CCOC(=O)c1nn(C(=O)c2ccsc2)c2ccc(Br)cc12 | 260 |  |  |  |  | 
N#Cc1nn(C(=O)c2ccccc2)c2ccccc12 | 40 |  |  |  |  | 
COC(=O)c1nn(C(=O)c2ccccc2)c2ccc([N+](=O)[O-])cc12 | 30 |  | 620 | 31 | 830 | inhibition [4]: Active; t1/2 [5]: 37.9 min; inhibition [6]: inactive; IC50 (Plasma kallikrein [7]): 11.2 µM
CCOC(=O)c1nn(C(=O)c2cccc(OC)c2)c2ccc([N+](=O)[O-])cc12 |  | inactive | 480 | 21 | 82 | 
COC(=O)c1nn(C(=O)c2cccc(C)c2)c2ccc(Br)cc12 | 80 | inactive |  |  |  | 
COC(=O)c1nn(C(=O)c2cccc(C)c2)c2ccc([N+](=O)[O-])cc12 |  | inactive | 440 |  | 1100 | inhibition [8]: Active; t1/2 [5]: 47.8 min; inhibition [6]: inactive
CCOC(=O)c1nn(C(=O)c2ccccc2)c2ccc([N+](=O)[O-])cc12 | 20 |  |  |  |  | 
CCOC(=O)c1nn(C(=O)c2ccsc2)c2ccc([N+](=O)[O-])cc12 | 30 | inactive | 25300 | 46 | 370 | inhibition [4]: Active; t1/2 [5]: 32.8 min; inhibition [6]: inactive
COC(=O)c1nn(C(=O)c2cccc(C)c2)c2cc([N+](=O)[O-])ccc12 | 20 | inactive | 310 | 38 | 640 | t1/2 [5]: 41.5 min; inhibition [6]: inactive
COC(=O)c1nn(C(=O)c2cccc(OC)c2)c2ccc(Br)cc12 |  | inactive |  |  |  | 

Further lines, with some results ahead:

IC50 (Neutrophil elastase) [nM] | inhibition (Plasma kallikrein [1]) | IC50 [2] [nM] | IC50 (Chymotrypsinogen B) [nM] | IC50 (Prothrombin) [nM] | Structure (SMILES) | also measured
140 |  |  |  |  | CCOC(=O)c1nn(C(=O)c2cccc(C)c2)c2ccc(OC)cc12 | 
50 |  |  |  |  | CCCC(=O)Nc1ccc2c(c1)c(C(=O)OCC)nn2C(=O)c1cccc(C)c1 | 
 | inactive | 1500 | 40 | 480 | CCOC(=O)c1nn(C(=O)c2cccc(C)c2)c2ccc([N+](=O)[O-])cc12 | 
110 |  |  |  |  | CCOC(=O)c1nn(C(=O)c2cccc(C)c2)c2ccc(OC(F)(F)F)cc12 | 
 | inactive | 14800 | 140 | 39 | CCOC(=O)c1nn(C(=O)c2cccc(C)c2)c2ccc(NC(=O)CC)cc12 | 
30 | inactive | 13700 |  | 310 | CCOC(=O)c1nn(C(=O)c2cccc(C)c2)c2ccc(NC(C)=O)cc12 | inhibition [8]: Active; t1/2 [5]: 78.8 min; inhibition [6]: inactive
140 |  |  |  |  | CCOC(=O)c1nn(C(=O)c2cccc(C)c2)c2ccc(N(C)C)cc12 | 
12 | inactive |  | 370 | 160 | CCOC(=O)c1nn(C(=O)c2cccc(C)c2)c2ccc(NC(=O)C3CC3)cc12 | inhibition [9]: inactive; inhibition [10]: Active; t1/2 [5]: 51.7 min; inhibition [11]: Active; inhibition [6]: inactive

From ChEMBL document CHEMBL2406965, “Optimization of N-benzoylindazole derivatives as inhibitors of human neutrophil elastase” (J Med Chem, 2013)
